Where a name gives a salt, the structure may show the parent alone.
Biological target: Thymidine phosphorylase (Escherichia coli K-12, UniProt P07650)
Assay: Inhibition of Escherichia coli Thymidine phosphorylase by spectrophotometry
Conditions: not given; call rule not given here
How it was run: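 E. coli TP (0.22 units) added to start a 1 ml reaction containing […] and inhibitor in 0.1 M potassium phosphate, pH 7.4. Loss of thymidine absorbance followed at 265 nm, 25 °C, in a thermostatted cuvette. IC50 obtained from inhibition curves by enzyme kinetics analysis.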

Thymidine phosphorylase, sequence (P07650 whole entry): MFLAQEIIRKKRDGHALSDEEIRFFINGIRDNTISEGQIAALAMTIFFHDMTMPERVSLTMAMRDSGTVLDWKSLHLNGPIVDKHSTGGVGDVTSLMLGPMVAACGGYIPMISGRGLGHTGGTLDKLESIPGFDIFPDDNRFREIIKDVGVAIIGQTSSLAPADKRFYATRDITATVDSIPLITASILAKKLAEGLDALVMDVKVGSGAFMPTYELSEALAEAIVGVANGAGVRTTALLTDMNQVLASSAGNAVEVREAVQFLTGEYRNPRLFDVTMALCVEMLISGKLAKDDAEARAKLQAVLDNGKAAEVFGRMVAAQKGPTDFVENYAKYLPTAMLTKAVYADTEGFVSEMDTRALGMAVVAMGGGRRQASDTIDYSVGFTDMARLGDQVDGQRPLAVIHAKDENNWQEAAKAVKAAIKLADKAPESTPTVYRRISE

| IC50 | Structure (SMILES) |
| --- | --- |
| Active | O=C(O)CN1C(=O)C(=O)N(Cc2cccc(Cl)c2)C1=O |

Same assay, conditions: read-out: IC50

| IC50 [µM] | Structure (SMILES) |
| --- | --- |
| 115 | O=C1NC(=O)N(Cc2ccccc2)C1=O |
| 66 | NC(=O)CCN1C(=O)C(=O)N(Cc2cccc(Cl)c2)C1=O |
| 264 | O=C(O)CN1C(=O)C(=O)N(Cc2ccccc2)C1=O |
| 117 | O=C1NC(=O)N(Cc2cccc(Cl)c2)C1=O |
| 292 | CCOC(=O)CN1C(=O)C(=O)N(Cc2cccc(Cl)c2)C1=O |
| 88 | Cc1ccccc1CN1C(=O)C(=O)N(CCC(N)=O)C1=O |
| 236 | Cc1ccccc1CN1C(=O)C(=O)N(CC(=O)O)C1=O |
| 357 | CCOC(=O)CN1C(=O)C(=O)N(CCc2ccccc2)C1=O |
| 0.036 | N=C1CCCN1Cc1[nH]c(=O)[nH]c(=O)c1Cl [TIPIRACIL HYDROCHLORIDE] |
| 103 | O=C1NC(=O)N(CCc2ccccc2)C1=O |
| 128 | Cc1ccccc1CN1C(=O)NC(=O)C1=O |
| 40 | NC(=O)CCN1C(=O)C(=O)N(CCc2ccccc2)C1=O |
| 342 | CCOC(=O)CN1C(=O)C(=O)N(Cc2ccccc2)C1=O |
| 85 | O=C(O)CN1C(=O)C(=O)N(CCc2ccccc2)C1=O |
| 303 | CCOC(=O)CN1C(=O)C(=O)N(Cc2ccccc2C)C1=O |
| 106 | NC(=O)CCN1C(=O)C(=O)N(Cc2ccccc2)C1=O |

Source: ChEMBL document CHEMBL1759944, “Structure-activity relationship of 2,4,5-trioxoimidazolidines as inhibitors of thymidine phosphorylase” (Eur J Med Chem, 2011)
